TDP2 inh = blocks human TDP2 phosphodiesterase activity; O95551; recombinant TDP2, T5PNP hydrolysis, p-nitrophenol absorbance 415 nm; inhibition, % at 12.8 µM; hit rate 0.34% among 370,000; AID 720702;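 active = inhibition above the mean of all tested compounds plus 3 SD, set per campaign, cut at about 25% in these data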
Target sequence (O95551 whole entry, looked up): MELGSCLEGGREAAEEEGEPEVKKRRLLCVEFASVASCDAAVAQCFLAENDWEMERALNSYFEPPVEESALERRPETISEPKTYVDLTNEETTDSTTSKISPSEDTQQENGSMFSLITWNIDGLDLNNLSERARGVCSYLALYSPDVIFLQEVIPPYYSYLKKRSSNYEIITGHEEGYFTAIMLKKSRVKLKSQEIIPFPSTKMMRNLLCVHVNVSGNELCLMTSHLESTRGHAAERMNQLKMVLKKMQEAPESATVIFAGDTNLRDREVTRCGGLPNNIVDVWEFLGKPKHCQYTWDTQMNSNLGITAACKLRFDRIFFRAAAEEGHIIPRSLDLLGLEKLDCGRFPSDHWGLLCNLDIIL
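Test system: Human TDP2 enzyme | Reagent: 5 mM T5PNP | Compound dosing: 12.8 µM single point, 1% DMSO | Incubation: Enzyme reaction with compound for 2 h at 37 °C | Technique: p-Nitrophenol epi absorbance | Read-out: % inhibition relative to enzyme-containing and enzyme-free wells | Benchmarks: High control without enzyme, low control DMSO plus TDP2 | Replicates: Singlicate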
DDE Tn7 FP inh = DD(E)-Tn7 binding inhibition, primary FP screen; P02675; FP displacement of FITC-Tn7 peptide from fibrin DD(E); 0% = median of compound wells per plate; inhibition, % at 8.3 µM; hit rate 0.13% among 370,000;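 active = inhibition above the mean of compounds falling within the control limits plus 3 SD of them, cut at about 14% in these data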
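System: human fibrin DD(E); quantity: Fibrin-DD(E) at 2 µM final; also added: fluorescent Tn7 probe at 0.1 µM; compound dosing: single nominal test concentration of 8.3 µM per compound; schedule: 10 min preincubation, 3 h with tracer, room temperature; detection: fluorescence polarization of the labelled Tn7 tracer; repeats: one replicate per compound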
UHRF1 binding = human UHRF1 methylated DNA binding inhibitors. Q96T88. UHRF1 binding to methylated oligo, TR-FRET. inhibition, % at 4.4 µM. hit rate 0.75% among 370,000. AID 687016; in the data active = inhibition above about 21%;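 note: UHRF1 SRA domain binding a hemimethylated CpG hairpin DNA probe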
LEDGF integ inh = blocks HIV-1 LEDGF/p75-dependent DNA integration. TR-FRET IN-LEDGF/p75 DNA integration, Eu/Cy5. inhibition, % at 3.7 µM. hit rate 0.64% among 370,000. AID 743269;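 active = inhibition above the screen-wide mean plus 3 SD, cut at about 13% in these data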;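 note: signal is the Cy5 over europium emission ratio at 671 and 618 nm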
MBD2 DNA inh = MBD2-methylated oligo binding inhibition. inhibition, % at 4.4 µM. TR-FRET, MBD2 binding to methylated oligonucleotide. Q9UBB5. hit rate 0.31% among 370,000; in the data active = inhibition above about 13%
Tn6 DDE FP = DD(E)-Tn6 binding inhibition, primary FP screen; P02675; Fibrin DD(E) TRITC-Tn6 fluorescence polarization displacement; inhibition, % at 8.3 µM; hit rate 0.21% among 370,000;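 active = inhibition above a per-campaign cutoff: mean of compounds within control limits plus 3 SD, cut at about 15% in these data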
Tn6 DDE ctr = DD(E)-Tn6 binding inhibition, counter-screen | shares compounds with Tn6 DDE FP | Fibrin DD(E), TRITC-Tn6 fluorescence polarization displacement; 0% = median of compound wells, not DMSO | inhibition, % at 8.3 µM | hit rate 2% among 680 | AID 720621;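 active = inhibition above the mean of test compounds lying between the control limits plus 3 SD of those, cut at about 14% in these data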
DDE Tn6 confirm = DD(E)-Tn6 binding inhibition, FP confirmation | inhibition, % at 8.3 µM | AID 720631 | hit rate 10% among 680 | shares compounds with Tn6 DDE FP | FP displacement of TRITC-Tn6 peptide from DD(E); 0% = per-plate median of test wells;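 active = inhibition above the mean of compounds lying within the control limits plus 3 SD, cut at about 16% in these data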
TDP2 confirm = confirmation of human TDP2 inhibitors; inhibition, % at 12.8 µM; recombinant human TDP2, absorbance read-out; AID 743263; hit rate 22% among 1,100; shares compounds with TDP2 inh; in the data active = inhibition above about 25%
IN multimer act = activates HIV-1 integrase multimerization in LEDGF counter-screen; AID 1053131; activation, % at 7.7 µM; hit rate 17% among 2,000; TR-FRET HIV-1 integrase multimerization, biochemical; shares compounds with LEDGF integ inh; in the data active = activation above about 8.9%
TR-FRET interf = TR-FRET optical interference, LEDGF/p75 integration counter-screen. shares compounds with LEDGF integ inh. TR-FRET optical interference counterscreen, HIV-1 IN multimerization. inhibition, % at 7.7 µM. 2,000 tested, under 10 active. AID 1053135;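 active = inhibition above the mean over all tested compounds plus 3 SD, which no compound reached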
LEDGF integ conf = LEDGF/p75-dependent HIV-1 integration inhibition, confirmation | hit rate 36% among 2,000 | TR-FRET LEDGF/p75-dependent HIV-1 integration, biochemical | inhibition, % at 3.7 µM | AID 1053136 | shares compounds with LEDGF integ inh; in the data active = inhibition above about 14%
Large screens that a line does not name were inactive (follow-up assays come after a bar, where shown). Compounds with a hit are over-represented: about 1.9% of the library has one in this group of screens.

COC(=O)C1C(O)=C(C=Nc2ccc(N)cc2)C(=O)CC1(C)C (centres undefined)	TDP2 inh 54.4, LEDGF integ inh 40.1 | TDP2 confirm inactive | IN multimer act inactive | TR-FRET interf inactive | LEDGF integ conf inactive
CC1=CN2C(=N)/C(=C/c3ccc([N+](=O)[O-])o3)C(=O)N=C2S1	LEDGF integ inh 18, Tn6 DDE FP 20 | Tn6 DDE ctr inactive | DDE Tn6 confirm inactive | IN multimer act inactive | TR-FRET interf inactive | LEDGF integ conf 17
O=C(COc1ccccc1C(=O)NCc1ccccc1)Nc1ccc(I)cc1	none
CN(C)c1cccc2c1c(NS(=O)(=O)c1cn(C)cn1)nn2C	TDP2 inh 43.5, LEDGF integ inh 15.2 | TDP2 confirm 32.1 | IN multimer act inactive | TR-FRET interf inactive | LEDGF integ conf inactive
COc1ccc(OC)c(S(=O)(=O)Nc2ccc(O)c3ccccc23)c1	TDP2 inh 41, LEDGF integ inh 23 | TDP2 confirm inactive | IN multimer act inactive | TR-FRET interf inactive | LEDGF integ conf inactive
O=C(CSc1ccc(Cl)cc1)Nc1ccccc1	none
Cc1ccc(N2CCOCC2)c2c1C(=O)c1ccccc1C2=O	none
COc1cc(/C=N/Nc2nncn2/N=C/c2ccc(O)c(OC)c2)ccc1O	TDP2 inh 67, LEDGF integ inh 48 | TDP2 confirm inactive | IN multimer act inactive | TR-FRET interf inactive | LEDGF integ conf inactive
COc1ccc(-n2[nH]c(C)cc2=O)cc1	TDP2 inh 71.2, LEDGF integ inh 19.4 | TDP2 confirm 33.3 | IN multimer act inactive | TR-FRET interf inactive | LEDGF integ conf inactive
O=C1c2cccnc2-c2ncccc21	none
S=C(Nc1ccc2nsnc2c1)N1CCCC1	TDP2 inh 67, LEDGF integ inh 32 | TDP2 confirm 45 | IN multimer act inactive | TR-FRET interf inactive | LEDGF integ conf inactive
OC(CNCc1ccccc1)COCc1ccc(Cl)cc1 (centres undefined)	none
C#CCNC(=O)C[C@H]1C[C@@]2(C(=O)OC)C(=C[C@H](C(C)C)O[C@@H]2C2CC2)N(CCc2ccc(OC)c(OC)c2)C1=O	none
O=C(c1ccco1)[C@@H]1[C@@H]2C(=O)N(c3ccc(Br)cc3)C(=O)[C@@H]2C2c3ccccc3C=CN21 (some centres undefined)	none
C[C@H](O)[C@@H]1C(=O)N2CCc3c([nH]c4cccc(-c5ccccc5)c34)[C@@H]2C[C@@H]1N(C)C(=O)NC1CCCCC1	none
O=C(OCC#CCSc1nnc(-c2cccc3ccccc23)o1)c1sccc1Cl	none
COC(=O)C1=C(C)N(Cc2ccc(C(F)(F)F)cc2)C(=NCc2ccc3c(c2)OCO3)NC1c1cccc(Cl)c1 (centres undefined)	none
Cc1nnc(N/N=C/c2ccc(-c3ccccc3F)o2)n1N	TDP2 inh 58.6, LEDGF integ inh 43.6 | TDP2 confirm inactive | IN multimer act inactive | TR-FRET interf inactive | LEDGF integ conf inactive
COC(=O)C1=C(C)N(Cc2ccc(F)cc2)C(=S)NC1c1ccc(Cl)cc1 (centres undefined)	none
CC(C)=CCC1=C(OCC(=O)O)C(=O)c2ccccc2C1=O	TDP2 inh 47, LEDGF integ inh 25 | TDP2 confirm 67 | IN multimer act inactive | TR-FRET interf inactive | LEDGF integ conf 57
COc1ccc(-c2cc(=O)[nH][nH]2)cc1	TDP2 inh 61.0, LEDGF integ inh 14.6 | TDP2 confirm inactive | IN multimer act inactive | TR-FRET interf inactive | LEDGF integ conf inactive

Screens as filed in PubChem.
